From ChEMBL document CHEMBL2417469, “Synthesis of novel analogs of 2-pyrazoline obtained from [(7-chloroquinolin-4-yl)amino]chalcones and hydrazine as potential antitumor and antimalarial agents” (Eur J Med Chem, 2013)

Columns and labels:
[1] = Toxicity in RBC (unknown origin) assessed as hemolysis after 48 hrs at 20 to 80 ug/ml by spectrophotometry; assay type: cell-based, Erythrocyte; details: red blood cells (RBC); read-out: Activity
Summary of the method: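 Red blood cells at 5% hematocrit in RPMI 1640 exposed to 20, 40 and 80 µg/mL for 48 h at 37 °C; free hemoglobin read spectrophotometrically at 542 nm.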

[2] = tested on: Plasmodium falciparum; experiment: Antimalarial activity against Plasmodium falciparum NF54 infected in human serum at 20 ug/ml after 48 hrs by fluorometric method; assay type: functional
Summary of the method: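 Asynchronous P. falciparum NF54 at 1.5–2% parasitemia, 5% hematocrit in RPMI with 10% human serum, exposed 48 h at 37 °C under 90% N2/5% CO2/5% O2 at the stated concentration; parasite DNA stained with ethidium bromide after proteinase K lysis; viability % = (Flu treated − medium)/(Flu untreated − medium) ×100; triplicate.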

[3] = tested on: T47D; experiment: Cytotoxicity against human T47D cells after 48 hrs by SRB assay; assay type: functional
Summary of the method: (§1)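 NCI 60-cell screen. Cells grew 24 h (37 °C, 5% CO2) before compound was added. Compounds were in DMSO and diluted in medium with gentamicin, then tested at five levels (100, 10, 1.0, 0.1, 0.01 µM) with 48 h continuous exposure. Adherent cells were fixed with TCA (10% final) and stained with 0.4% SRB, absorbance read at 515 nm. A time-zero plate was included. LC50 is the concentration giving 50% loss of protein relative to time zero.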

[4] = tested on: MCF7; experiment: Cytotoxicity against human MCF7 cells after 48 hrs by SRB assay; assay type: functional; details: MCF7, 48 h
Summary of the method: (§2)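 NCI 60-cell-line screen. Cells preincubated 24 h at 37 °C, 5% CO2; time-zero plates TCA-fixed. Compounds dissolved in DMSO and tested at five concentrations (100, 10, 1.0, 0.1, 0.01 µM) for 48 h continuous exposure. Adherent cells fixed with cold TCA (10% final), then SRB stained; absorbance at 515 nm. GI50, TGI and LC50 calculated from growth relative to time-zero and untreated controls.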

[5] = tested on: SN12C; experiment: Cytotoxicity against human SN12C cells after 48 hrs by SRB assay; assay type: functional; summary of the method: as §2
[6] = tested on: ACHN; experiment: Cytotoxicity against human ACHN cells after 48 hrs by SRB assay; assay type: functional; summary of the method: as §2
[7] = tested on: OVCAR-8; experiment: Cytotoxicity against human OVCAR8 cells after 48 hrs by SRB assay; assay type: functional; details: OVCAR-8, 48 h; summary of the method: as §2
[8] = tested on: OVCAR-5; experiment: Cytotoxicity against human OVCAR5 cells after 48 hrs by SRB assay; assay type: functional; details: OVCAR-5, 48 h; summary of the method: as §2
[9] = tested on: OVCAR-3; experiment: Cytotoxicity against human OVCAR3 cells after 48 hrs by SRB assay; assay type: functional; details: OVCAR-3, 48 h; summary of the method: as §2
[10] = tested on: SK-MEL-5; experiment: Cytotoxicity against human SK-MEL-5 cells after 48 hrs by SRB assay; assay type: functional; details: SK-MEL-5, 48 h; summary of the method: as §2
[11] = tested on: SK-MEL-28; experiment: Cytotoxicity against human SK-MEL-28 cells after 48 hrs by SRB assay; assay type: functional; details: SK-MEL-28, 48 h; summary of the method: as §2
[12] = tested on: SK-MEL-2; experiment: Cytotoxicity against human SK-MEL-2 cells after 48 hrs by SRB assay; assay type: functional; details: SK-MEL-2, 48 h; summary of the method: as §2
[13] = tested on: MDA-MB-435; experiment: Cytotoxicity against human MDA-MB-435 cells after 48 hrs by SRB assay; assay type: functional; details: MDA-MB-435, 48 h; summary of the method: as §2
[14] = tested on: SNB-19; experiment: Cytotoxicity against human SNB19 cells after 48 hrs by SRB assay; assay type: functional; details: SNB-19, 48 h; summary of the method: as §1
[15] = tested on: SF-268; experiment: Cytotoxicity against human SF268 cells after 48 hrs by SRB assay; assay type: functional; details: SF-268, 48 h; summary of the method: as §2
[16] = tested on: HCT-116; experiment: Cytotoxicity against human HCT116 cells after 48 hrs by SRB assay; assay type: functional; details: HCT-116, 48 h; summary of the method: as §2
[17] = tested on: HCC 2998; experiment: Cytotoxicity against human HCC2998 cells after 48 hrs by SRB assay; assay type: functional; details: HCC 2998, 48 h; summary of the method: as §2
[18] = tested on: NCI-H460; experiment: Cytotoxicity against human NCI-H460 cells after 48 hrs by SRB assay; assay type: functional; details: NCI-H460, 48 h; summary of the method: as §2
[19] = tested on: NCI-H226; experiment: Cytotoxicity against human NCI-H226 cells after 48 hrs by SRB assay; assay type: functional; details: NCI-H226, 48 h; summary of the method: as §2
[20] = tested on: HOP-92; experiment: Cytotoxicity against human HOP92 cells after 48 hrs by SRB assay; assay type: functional; details: HOP-92, 48 h; summary of the method: as §2
[21] = tested on: HOP-62; experiment: Cytotoxicity against human HOP62 cells after 48 hrs by SRB assay; assay type: functional; details: HOP-62, 48 h; summary of the method: as §2
[22] = Cytotoxicity against human EKVX cells after 48 hrs by SRB assay; assay type: functional; summary of the method: as §2
[23] = tested on: RPMI-8226; experiment: Cytotoxicity against human RPMI8226 cells after 48 hrs by SRB assay; assay type: functional; details: RPMI-8226, 48 h; summary of the method: as §2
[24] = tested on: K562; experiment: Cytotoxicity against human K562 cells after 48 hrs by SRB assay; assay type: functional; details: K562, 48 h; summary of the method: as §2
[25] = read-out: LC50 (the source's name)

Question: What does the source list for `COc1cc(C2CC(c3cccc(Nc4ccnc5cc(Cl)ccc45)c3)=NN2C=O)cc(OC)c1OC` (stereo unspecified)?
Answer: hemolysis at 48 h [1]: 3.4%; inhibition at 20 µg/mL [2]: 24.6%; GI50 [3]: 0.65 µM; LC50 (concentration giving 50% cell kill relative to time zero) [3]: 69.3 µM; GI50 [4]: 0.37 µM; CC50 [4, 25]: > 100 µM; GI50 [5]: 0.78 µM; LC50 (50% net cell kill relative to time zero) [5]: > 100 µM; GI50 [6]: 1.27 µM; CC50 [6, 25]: > 100 µM; GI50 [7]: 2.06 µM; LC50 (50% net cell kill) [7]: > 100 µM; GI50 [8]: 4.32 µM; LC50 [8]: > 100 µM; GI50 [9]: 0.52 µM; LC50 [9]: 6.06 µM; GI50 [10]: 0.42 µM; LC50 (concentration killing 50% of cells present at time zero) [10]: 23.5 µM; GI50 [11]: 1.02 µM; CC50 [11, 25]: 97.1 µM; GI50 [12]: 0.73 µM; LC50 [12]: 50.1 µM; GI50 [13]: 0.22 µM; LC50 [13]: > 100 µM; GI50 [14]: 3.42 µM; LC50 [14]: > 100 µM; GI50 [15]: 2.55 µM; LC50 [15]: > 100 µM; GI50 [16]: 0.4 µM; LC50 [16]: 6.71 µM; GI50 [17]: 2.16 µM; LC50 [17]: > 100 µM; GI50 [18]: 0.42 µM; LC50 [18]: > 100 µM; GI50 [19]: 2.2 µM; LC50 (50% lethal concentration) [19]: > 100 µM; GI50 [20]: 2.75 µM; LC50 (concentration killing 50% of cells) [20]: > 100 µM; GI50 [21]: 1.12 µM; LC50 (50% lethal concentration) [21]: 66.5 µM; GI50 [22]: 0.98 µM; LC50 [22]: > 100 µM; GI50 [23]: 8.83 µM; LC50 (concentration killing 50% of cells) [23]: > 100 µM; GI50 [24]: 0.43 µM; LC50 (concentration killing 50% of cells) [24]: > 100 µM
